From ChEMBL document CHEMBL1131724, “The structure-based design and synthesis of selective inhibitors of Trypanosoma cruzi dihydrofolate reductase” (Bioorg Med Chem Lett, 1999)

Experiments:
[1] = Selectivity for Trypanosoma cruzi dihydrofolate reductase compared to human dihydrofolate reductase
Dihydrofolate reductase = target: T1, Dihydrofolate reductase (Homo sapiens, UniProt P00374); experiment: Inhibitory activity against dihydrofolate reductase in humans
T1 sequence (P00374 whole entry): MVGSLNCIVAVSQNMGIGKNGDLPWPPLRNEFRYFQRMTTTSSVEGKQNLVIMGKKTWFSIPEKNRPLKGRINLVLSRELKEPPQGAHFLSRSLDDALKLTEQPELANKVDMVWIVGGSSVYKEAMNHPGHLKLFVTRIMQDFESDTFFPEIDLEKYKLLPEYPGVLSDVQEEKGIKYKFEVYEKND

[2] = In vitro activity against the amastigote stage of the parasite cultured in mouse fibroblasts (L-6 cells); assay type: functional, cell-based
Outline: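 L-6 mouse fibroblasts seeded, infected next day with trypomastigote T. cruzi expressing beta-galactosidase; after two days medium replaced with serial drug dilutions; four-day incubation; chlorophenol red beta-D-galactopyranoside substrate added, absorbance read at 540 nm 2-6 h later to quantify parasite growth; IC50 determined.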

SMILES	Selectivity [1]	Ki (Dihydrofolate reductase)	IC50 [2]
Nc1nc(N)c2nc(CN(CCCC(=O)O)c3ccc(C(=O)NC(CCC(=O)O)C(=O)O)cc3)cnc2n1 (stereo not given)			> 171 µM
CCOC(=O)CCCN(Cc1cnc2nc(N)nc(N)c2n1)c1ccc(C(=O)NC(CCC(=O)OCC)C(=O)OCC)cc1 (stereo not given)			61 µM
CN(Cc1cnc2nc(N)nc(N)c2n1)c1ccc(C(=O)N[C@@H](CCC(=O)O)C(=O)O)cc1 [METHOTREXATE]			9.2 µM

Further lines, with some results ahead:

Selectivity [1]	Ki (Dihydrofolate reductase)	SMILES	IC50 [2]
8.9	0.00163 µM	Nc1nc(N)c2nc(CN(CCCCCC(=O)O)c3ccc(C(=O)NC(CCC(=O)O)C(=O)O)cc3)cnc2n1 (stereo not given)	11.5 µM
8.71	0.485 µM	CCOC(=O)CCCCCN(Cc1cnc2nc(N)nc(N)c2n1)c1ccc(C(=O)NC(CCC(=O)OCC)C(=O)OCC)cc1 (stereo not given)	53.5 µM
11.1	0.00145 µM	Nc1nc(N)c2nc(CN(CCCCC(=O)O)c3ccc(C(=O)NC(CCC(=O)O)C(=O)O)cc3)cnc2n1 (stereo not given)	> 167 µM
9.9	0.453 µM	CCOC(=O)CCCCN(Cc1cnc2nc(N)nc(N)c2n1)c1ccc(C(=O)NC(CCC(=O)OCC)C(=O)OCC)cc1 (stereo not given)	38.8 µM
